Hits are enriched below; roughly 6.7% of the tested compounds scored in any of these assays.
Beta apoptosis: beta cell apoptosis inhibition; INS-1E cytokine-induced death, ATP luminescence, 48 h; percent of positive-control rescue, neutral wells zero; protection from apoptosis, % (concentration not given with the values); 300,000 tested, 0.8% active; AID 435005;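 active = Every replicate reaches about 75%, or at least half do and their mean reaches it too, limit read from the data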;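 also: 0% = cytokine-treated negative control wells and 100% = positive control rescue; higher means more ATP so stronger rescue from cytokine killing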
NR3A LBD binder: NR3A (human) ligand-binding domain modulation. Tm shift relative to glycine control, % at 25 µM. AID 1259313. 340,000 tested, 2.5% active. NR3A LBD differential scanning fluorimetry, Tm shift; 0% = protein alone, 100% = glycine-bound protein;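 active = melting temperature shift of at least 10% of the positive control shift, at one fixed dose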
CHOP inh: blocks CHOP induction under ER stress | AID 2732 | inhibition, % at 10 µM | CHO-K1 CHOP-promoter luciferase, tunicamycin-induced, 15-18 h | 220,000 tested, 3.8% active;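 active = compounds that reduced the stress-induced luciferase reporter signal by more than about 70% of percent inhibition, limit read from the data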;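 also: 0% = tunicamycin plus vehicle and 100% = wells without tunicamycin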
PREPL inhibitor: inhibits the human prolyl oligopeptidase-like enzyme; recombinant PREPL, fluorescence polarization activity-based probe; inhibition, % at 5.96 µM; 320,000 tested, 0.68% active; AID 2751; in the data active = inhibition above about 43%;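 also: 0% = enzyme with DMSO and 100% = wells lacking enzyme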
Target sequence (Q4J6C6 whole entry, looked up): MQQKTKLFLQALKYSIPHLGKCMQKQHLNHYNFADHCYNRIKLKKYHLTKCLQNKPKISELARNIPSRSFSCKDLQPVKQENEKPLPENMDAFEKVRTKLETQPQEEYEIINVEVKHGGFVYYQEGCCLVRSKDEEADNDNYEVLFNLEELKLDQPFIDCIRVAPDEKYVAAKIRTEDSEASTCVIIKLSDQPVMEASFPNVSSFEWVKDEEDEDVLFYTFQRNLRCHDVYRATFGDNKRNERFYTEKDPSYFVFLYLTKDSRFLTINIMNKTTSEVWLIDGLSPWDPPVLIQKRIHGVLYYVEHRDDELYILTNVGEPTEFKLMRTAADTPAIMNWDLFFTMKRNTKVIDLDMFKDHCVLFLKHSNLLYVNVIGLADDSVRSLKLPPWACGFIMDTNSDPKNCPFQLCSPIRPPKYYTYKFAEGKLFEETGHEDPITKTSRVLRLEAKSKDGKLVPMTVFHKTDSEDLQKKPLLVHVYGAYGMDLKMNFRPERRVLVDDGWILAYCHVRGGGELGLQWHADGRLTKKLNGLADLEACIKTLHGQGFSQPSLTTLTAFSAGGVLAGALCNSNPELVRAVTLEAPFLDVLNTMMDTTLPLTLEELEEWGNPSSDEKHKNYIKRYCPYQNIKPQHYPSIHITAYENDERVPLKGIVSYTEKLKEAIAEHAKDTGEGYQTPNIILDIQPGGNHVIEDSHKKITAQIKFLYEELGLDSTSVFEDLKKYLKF
T cruzi inh: blocks replication of Trypanosoma cruzi; T. cruzi beta-gal in NIH3T3, luminescence, 90 h; inhibition, % (concentration not given with the values); 300,000 tested, 1.4% active;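 active = mean inhibition across valid replicates above about 55%, limit read from the data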;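 also: signal also drops with host cell toxicity which is not excluded here; 0% = plate median of DMSO wells and 100% = zero luminescence signal; higher percent means less beta-gal luminescence so fewer parasites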
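Read-out: Parasite load inhibition, % | Test system: Mouse NIH/3T3 fibroblasts infected with β-gal-expressing T. cruzi Tulahuen C4 | Amount: 5,000 cells/well | Medium: DMEM, 2% fetal bovine serum | Signal: GalScreen β-gal luminescence, detergent lysis, 60 min | Timing: 3 h attach, ≥90 h co-culture | Also added: Tulahuen C4 trypomastigotes, 5000/well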
CSC inhib: cancer stem cell inhibition. cancer stem cell-like cells viability, luminescence. inhibition, % at 7.5 µM. 300,000 tested, 1.1% active. AID 2717; in the data active = inhibition above about 75%; tested in HMLE shEcad cells
Starred values were filed as active, the others as inactive; . = not tested or not shown.

SMILES	Beta apoptosis	NR3A LBD binder	CHOP inh	PREPL inhibitor	T cruzi inh	CSC inhib
O=S(=O)(/C=C/c1ccccc1)N1CCN(Cc2ccc3c(c2)OCO3)CC1	-4.1	2.6	8.5	-6.1	3.0	5.5
O=CN/C=C/c1cccc(O)c1	.	14.0*	.	.	.	.
Oc1[nH]c2ccccc2c1N=Nc1ccccc1	-4.2	-8.4	17.4	11.5	-12.4	-8.3
O=C(N/N=C/c1ccncc1)c1cc2ccccc2cc1O	-1.0	12.9*	.	.	-7.9	-7.9
O=C(Nc1nnc(C2CC2)o1)c1ccc(S(=O)(=O)N2CCCc3ccccc32)cc1	27.0	-10.0	.	12.0	58.9*	22.3
CCc1nc(SCC(=O)Nc2c(C)nn(C)c2C)c2cnn(-c3ccccc3)c2n1	.	.	90.0*	.	-15.9	.
Cc1ccc2nc(N3CCN(c4ccccc4F)CC3)c(C=O)c(=O)n2c1	-1.4	-0.8	12.6	7.1	6.7	-2.3
COc1ccc(C/C(N)=N/OC(=O)COc2ccccc2C)cc1	-6.9	11.5*	5.6	4.0	13.0	-1.4
CCOc1cc(CN2CCCC(N3CCN(c4ccc(F)cc4)CC3)C2)ccc1OC (centres undefined)	.	-0.7	.	3.4	50.5	15.0
Cn1c(C(=O)NCc2ccco2)cc2c(=O)[nH]c3ccccc3c21	-0.2	23.9*	48.4	3.7	21.1	-13.2
O=C(Nc1ccnn1C1CCN(C2CCOCC2)CC1)c1cccc(F)c1	-8.3	4.1	.	-1.3	-8.1	4.4
CCC1CO/C(=C(\C(Cl)=C(Cl)Cl)[N+](=O)[O-])N1 (centres undefined)	.	-0.3	78.8*	-6.5	-32.3	-2.9
Clc1ccc(OCCCCCN2CCOCC2)cc1	-2.7	2.8	.	6.2	16.4	-10.1
C[C@H]1CN([C@@H](C)CO)C(=O)c2cccc(NC(=O)Nc3ccc(C(F)(F)F)cc3)c2O[C@@H]1CN(C)S(=O)(=O)c1ccc(Cl)cc1	37.3	22.7*	.	25.5	.	130.1*
CC1(C)Cc2c(c(N3CCCC3)nc3sc4c(N5CCN(CCO)CC5)ncnc4c23)CO1	13.1	-2.5	27.4	47.5*	.	37.6
NS(=O)(=O)c1ccc(NC(=O)/C(=C/c2ccncc2)NC(=O)c2ccccc2)cc1	-5.5	0.6	.	-1.1	-4.2	-8.9
O=C(COC(=O)Cc1ccsc1)Nc1ccc(Br)cc1F	2.2	1.2	.	-3.2	.	.
CCOCCc1nnc(NC(=O)CCS(=O)(=O)c2ccccc2)s1	-24.5	-3.0	.	4.5	1.8	0.1
CCCCn1ccnc1C(=O)c1cccc(S(=O)(=O)N2CC(C)CC(C)C2)c1 (centres undefined)	.	15.7*	34.0	5.4	10.6	.
C[C@@H]1CN([C@H](C)CO)C(=O)c2cc(NC(=O)Nc3ccc(C(F)(F)F)cc3)ccc2O[C@H]1CN(C)Cc1ccc(Cl)c(Cl)c1	.	31.8*	.	-2.9	.	.
CCCCc1ccc(NC2=NCC(=O)N2CCc2ccccc2)cc1	7.5	-0.6	95.0*	-3.9	5.2	15.4
Cc1ccc(-c2cc(C(=O)NCc3cnn(C)c3C)c3cc(Br)ccc3n2)cc1	22.3	-17.1	78.0*	15.6	16.4	20.3
CC1CCCCN1S(=O)(=O)c1ccc(C(=O)N2CCOCC2)cc1 (centres undefined)	2.7	-0.4	.	0.9	2.8	-4.9
O=C(NCCC1=CCCCC1)c1ccc(-n2cncn2)c([N+](=O)[O-])c1	1.8	-1.2	.	1.9	-0.5	4.1
Cc1cc(S(=O)(=O)c2ccc([N+](=O)[O-])cn2)ccc1Br	17.3	1.2	.	8.0	15.0	97.9*
SMILES	Beta apoptosis	NR3A LBD binder	CHOP inh	PREPL inhibitor	T cruzi inh	CSC inhib
O=C(Nc1cccnc1)c1cc(-c2cc(Cl)ccc2O)n[nH]1	0.8	32.0*	-11.8	-0.7	-14.4	2.9
N=c1c2c(n(Cc3ccc(Br)cc3)c3c1CCC3)CCCC2	115.4*	-4.1	9.5	32.8	67.3*	12.5
Cc1ccc(S(=O)(=O)NCc2ccccc2)cc1C(=O)N1CCCCCCC1	1.2	0.8	.	6.8	8.9	0.2
CC(=O)Nc1ccc(NC(=O)COC(=O)c2cc([N+](=O)[O-])ccc2N2CCOCC2)cc1	-3.7	23.2*	.	2.3	-0.6	-0.9
CC1CC(C)CN(C(=O)c2ccc(S(=O)(=O)N3CCCC3)cc2)C1 (centres undefined)	-8.3	-0.5	.	5.9	9.6	-1.2
CCN(CC)S(=O)(=O)c1cccc(C(=O)N/N=C/c2cc(OC)c(O)c(OC)c2)c1	1.2	2.9	-6.9	4.4	-1.7	0.7
O=C1NCCOC(=O)[C@@H](Cc2ccc(F)cc2)C/C=C\C[C@@H]1CC(=O)N(CCO)Cc1ccccc1	-0.1	-1.3	.	17.1	.	-9.6
O=C(Cc1cccc(C(F)(F)F)c1)OCN1C(=O)c2ccccc2C1=O	0.4	1.7	.	-3.7	15.0	-3.4
COc1cccc(NC(=O)c2ccc(N3C(=O)C4CCC(C)CC4C3=O)cc2)c1 (centres undefined)	-2.2	-3.9	.	12.3	-9.7	-15.8
S=C(NCc1ccco1)N1CCN(C(c2ccccc2)c2ccccc2)CC1	2.8	-2.7	71.8*	8.6	10.9	1.8
CN1CCN(c2ccc(C(=O)c3ccc(Br)cc3)cc2[N+](=O)[O-])CC1	-25.5	-0.1	13.9	11.6	52.9	53.1
Cn1c(-c2ccc(Br)o2)nc2cc(Br)ccc21	5.6	12.5*	65.5	3.1	.	16.8
CC1(C)Cc2c(C#N)c(NC3CCCCC3)nc(-c3ccco3)c2CO1	-3.5	.	-31.4	0.9	9.1	77.4*
CCN(CC)c1ccc(C(=C2C=CC(=[N+](CC)CC)C=C2)c2ccc(S(=O)(=O)O)cc2S(=O)(=O)[O-])cc1	.	-2.5	.	.	.	.
COc1cccc(C(C(=O)NC2CCCC2)N(C(=O)c2ccco2)c2ccc(-n3cnnn3)c(C)c2)c1OC (centres undefined)	-0.1	-5.9	3.2	18.3	9.4	-0.7
Cc1c(Cl)cccc1NC(=S)NN1CCOCC1	2.9	1.8	13.0	-0.5	-13.0	-7.8
O=C(O)c1cccc(NC(=S)N/N=C/c2cccc(O)c2)c1	1.7	1.9	-1.3	1.5	-9.1	-7.1
CC(C)(C)c1ccc(-c2noc(CCC(=O)NCc3ccco3)n2)cc1	-10.7	2.6	85.3*	2.3	-11.4	4.7
COCc1c(CCl)cnc(C)c1O	-7.3	1.6	-25.0	-8.2	-11.5	-22.0
S=C(NCCSCc1c(Cl)cccc1Cl)Nc1ccccc1	4.5	9.6	32.3	4.9	56.1*	.
O=C1N/C(=N\N=C\c2cccs2)SC1Cc1cccc(Cl)c1 (centres undefined)	-3.6	-26.5	88.4*	-20.3	13.0	62.5
